Experiments:
Format in all cases: functional
MDA-MB-231 [1] = test: Growth inhibition of human MDA-MB-231 cells
MDA-MB-468 [2] = test: Growth inhibition of human MDA-MB-468 cells assessed tumor cell growth at 10^-5 M; set-up: scale not given: the % may be the effect or the level left
Summary of the method: (§1)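 NCI 60-human-tumor-cell-line panel screen. Each compound was tested at a single concentration of 10^-5 M, and percent growth of tumor cells was recorded for each cell line. Growth inhibition was expressed from these percent-growth values.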

HT-29 [3] = test: Growth inhibition of human HT-29 cells assessed tumor cell growth at 10^-5 M; set-up: scale not given: the % may be the effect or the level left; summary of the method: as §1
OVCAR-8 = test: Growth inhibition of human OVCAR8 cells
OVCAR-3 [4] = test: Growth inhibition of human OVCAR3 cells
UACC-62 = test: Growth inhibition of human UACC62 cells
HCT-116 = test: Growth inhibition of human HCT116 cells assessed tumor cell growth at 10^-5 M; set-up: scale not given: the % may be the effect or the level left; summary of the method: as §1
PC-3 [5] = test: Growth inhibition of human PC3 cells
DU-145 [6] = test: Growth inhibition of human DU145 cells
SF-539 = test: Growth inhibition of human SF539 cells
SF-295 = test: Growth inhibition of human SF295 cells assessed tumor cell growth at 10^-5 M; set-up: scale not given: the % may be the effect or the level left; summary of the method: as §1
DU-145 [7] = test: Growth inhibition of human DU145 cells assessed tumor cell growth at 10^-5 M; set-up: scale not given: the % may be the effect or the level left; summary of the method: as §1
Malme-3M [8] = test: Growth inhibition of human MALME-3M cells assessed tumor cell growth at 10^-5 M; set-up: scale not given: the % may be the effect or the level left; summary of the method: as §1
SN12C = test: Growth inhibition of human SN12C cells assessed tumor cell growth at 10^-5 M; set-up: scale not given: the % may be the effect or the level left; summary of the method: as §1
U-251 = test: Growth inhibition of human U251 cells
HCC 2998 = test: Growth inhibition of human HCC2998 cells assessed tumor cell growth at 10^-5 M; set-up: scale not given: the % may be the effect or the level left; summary of the method: as §1
NCI-H460 = test: Growth inhibition of human NCI-H460 cells assessed tumor cell growth at 10^-5 M; set-up: scale not given: the % may be the effect or the level left; summary of the method: as §1
MCF7 = test: Growth inhibition of human MCF7 cells assessed tumor cell growth at 10^-5 M; set-up: scale not given: the % may be the effect or the level left; summary of the method: as §1
MDA-MB-435 [9] = test: Growth inhibition of human MDA-MB-435 cells assessed tumor cell growth at 10^-5 M; set-up: scale not given: the % may be the effect or the level left; summary of the method: as §1
NCI-H226 = test: Growth inhibition of human NCI-H226 cells
SW-620 = test: Growth inhibition of human SW620 cells
SK-MEL-2 = test: Growth inhibition of human SK-MEL-2 cells
CCRF-CEM [10] = test: Growth inhibition of human CCRF-CEM cells
A549 [11] = test: Growth inhibition of human A549 cells assessed tumor cell growth at 10^-5 M; set-up: scale not given: the % may be the effect or the level left; summary of the method: as §1
HT-29 [12] = test: Growth inhibition of human HT-29 cells
MDA-MB-468 [13] = test: Growth inhibition of human MDA-MB-468 cells
SR [14] = test: Growth inhibition of human SR cells
OVCAR-3 [15] = test: Growth inhibition of human OVCAR3 cells assessed tumor cell growth at 10^-5 M; set-up: scale not given: the % may be the effect or the level left; summary of the method: as §1
NCI-H23 [16] = test: Growth inhibition of human NCI-H23 cells assessed tumor cell growth at 10^-5 M; set-up: scale not given: the % may be the effect or the level left; summary of the method: as §1
CAKI-1 = test: Growth inhibition of human Caki1 cells assessed tumor cell growth at 10^-5 M; set-up: scale not given: the % may be the effect or the level left; summary of the method: as §1
PC-3 [17] = test: Growth inhibition of human PC3 cells assessed tumor cell growth at 10^-5 M; set-up: scale not given: the % may be the effect or the level left; summary of the method: as §1
786-0 = test: Growth inhibition of human 786-0 cells
NCI-H23 [18] = test: Growth inhibition of human NCI-H23 cells
NCI-H322M [19] = test: Growth inhibition of human NCI-H322M cells
EKVX = test: Growth inhibition of human EKVX cells
RXF 393 [20] = test: Growth inhibition of human RXF393 cells assessed tumor cell growth at 10^-5 M; set-up: scale not given: the % may be the effect or the level left; summary of the method: as §1
A549 [21] = test: Growth inhibition of human A549 cells
HCT-15 = test: Growth inhibition of human HCT15 cells
CCRF-CEM [22] = test: Growth inhibition of human CCRF-CEM cells assessed tumor cell growth at 10^-5 M; set-up: scale not given: the % may be the effect or the level left; summary of the method: as §1
T47D = test: Growth inhibition of human T47D cells assessed tumor cell growth at 10^-5 M; set-up: scale not given: the % may be the effect or the level left
Summary of the method: (§2)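 Single-dose screen at 10^-5 M across the 60 human tumor cell line panel, run to NCI standards. The value is the percent growth of each cell line in the presence of compound. Compounds active at this dose moved on to five-concentration testing (10^-4 to 10^-8 M).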

COLO 205 = test: Growth inhibition of human COLO205 cells assessed tumor cell growth at 10^-5 M; set-up: scale not given: the % may be the effect or the level left; summary of the method: as §1
Malme-3M [23] = test: Growth inhibition of human MALME-3M cells
SR [24] = test: Growth inhibition of human SR cells assessed tumor cell growth at 10^-5 M; set-up: scale not given: the % may be the effect or the level left; summary of the method: as §2
MDA-MB-231 [25] = test: Growth inhibition of human MDA-MB-231 cells assessed tumor cell growth at 10^-5 M; set-up: scale not given: the % may be the effect or the level left; summary of the method: as §1
NCI-H322M [26] = test: Growth inhibition of human NCI-H322M cells assessed tumor cell growth at 10^-5 M; set-up: scale not given: the % may be the effect or the level left; summary of the method: as §1
HL-60(TB) = test: Growth inhibition of human HL-60(TB) cells
A498 = test: Growth inhibition of human A498 cells assessed tumor cell growth at 10^-5 M; set-up: scale not given: the % may be the effect or the level left; summary of the method: as §1
UACC-257 = test: Growth inhibition of human UACC257 cells assessed tumor cell growth at 10^-5 M; set-up: scale not given: the % may be the effect or the level left; summary of the method: as §2
MOLT-4 = test: Growth inhibition of human MOLT4 cells assessed tumor cell growth at 10^-5 M; set-up: scale not given: the % may be the effect or the level left; summary of the method: as §1
MDA-MB-435 [27] = test: Growth inhibition of human MDA-MB-435 cells
RXF 393 [28] = test: Growth inhibition of human RXF393 cells
OVCAR-4 = test: Growth inhibition of human OVCAR4 cells assessed tumor cell growth at 10^-5 M; set-up: scale not given: the % may be the effect or the level left; summary of the method: as §1
KM12 = test: Growth inhibition of human KM12 cells assessed tumor cell growth at 10^-5 M; set-up: scale not given: the % may be the effect or the level left; summary of the method: as §1
HOP-62 = test: Growth inhibition of human HOP62 cells assessed tumor cell growth at 10^-5 M; set-up: scale not given: the % may be the effect or the level left; summary of the method: as §1
[29] = read-out: LC50 (the source's name)

O=C1/C(=C\c2coc3ccccc3c2=O)c2ccccc2N1c1c(Cl)cccc1Cl
GI50 (MDA-MB-231 [1]): 3.8 µM
CC50 (MDA-MB-231 [1]; [29]): > 100 µM
Activity (MDA-MB-468 [2]): 44.85%
Activity (HT-29 [3]): 47.62%
GI50 (OVCAR-8): 5.4 µM
CC50 (OVCAR-8; [29]): > 100 µM
GI50 (OVCAR-3 [4]): 2.6 µM
CC50 (OVCAR-3 [4]; [29]): > 100 µM
GI50 (UACC-62): 2.1 µM
CC50 (UACC-62; [29]): > 100 µM
Activity (HCT-116): 35.61%
GI50 (PC-3 [5]): 1.3 µM
CC50 (PC-3 [5]; [29]): > 100 µM
GI50 (DU-145 [6]): 4.6 µM
CC50 (DU-145 [6]; [29]): > 100 µM
GI50 (SF-539): 3 µM
CC50 (SF-539; [29]): > 100 µM
Activity (SF-295): -12.01%
Activity (DU-145 [7]): 24.59%
Activity (Malme-3M [8]): 83.75%
Activity (SN12C): 59.48%
GI50 (U-251): 1.4 µM
CC50 (U-251; [29]): > 100 µM
Activity (HCC 2998): 53%
Activity (NCI-H460): 19.05%
Activity (MCF7): 31.61%
Activity (MDA-MB-435 [9]): 14.46%
GI50 (NCI-H226): 20.8 µM
CC50 (NCI-H226; [29]): > 100 µM
GI50 (SW-620): 5.2 µM
CC50 (SW-620; [29]): > 100 µM
GI50 (SK-MEL-2): 2.7 µM
CC50 (SK-MEL-2; [29]): 61.6 µM
GI50 (CCRF-CEM [10]): 2 µM
CC50 (CCRF-CEM [10]; [29]): > 100 µM
Activity (A549 [11]): 26.65%
GI50 (HT-29 [12]): 3 µM
CC50 (HT-29 [12]; [29]): > 100 µM
GI50 (MDA-MB-468 [13]): 2.4 µM
CC50 (MDA-MB-468 [13]; [29]): > 100 µM
GI50 (SR [14]): 1.4 µM
CC50 (SR [14]; [29]): > 100 µM
Activity (OVCAR-3 [15]): 16.79%
Activity (NCI-H23 [16]): 55.41%
Activity (CAKI-1): -7.88%
Activity (PC-3 [17]): 31.81%
GI50 (786-0): 3 µM
CC50 (786-0; [29]): > 100 µM
GI50 (NCI-H23 [18]): 4.4 µM
GI50 (NCI-H322M [19]): 5.8 µM
CC50 (NCI-H322M [19]; [29]): > 100 µM
GI50 (EKVX): 2.8 µM
CC50 (EKVX; [29]): > 100 µM
Activity (RXF 393 [20]): 44.09%
GI50 (A549 [21]): 4.2 µM
CC50 (A549 [21]; [29]): > 100 µM
GI50 (HCT-15): 0.6 µM
CC50 (HCT-15; [29]): > 100 µM
Activity (CCRF-CEM [22]): 21.08%
Activity (T47D): 30.04%
Activity (COLO 205): 55.33%
GI50 (Malme-3M [23]): 2.4 µM
CC50 (Malme-3M [23]; [29]): > 100 µM
Activity (SR [24]): 19.47%
Activity (MDA-MB-231 [25]): 60.45%
Activity (NCI-H322M [26]): 73.67%
GI50 (HL-60(TB)): 2 µM
CC50 (HL-60(TB); [29]): > 100 µM
Activity (A498): 12.65%
Activity (UACC-257): 61.22%
Activity (MOLT-4): 19.03%
GI50 (MDA-MB-435 [27]): 2.6 µM
CC50 (MDA-MB-435 [27]; [29]): > 100 µM
GI50 (RXF 393 [28]): 1.8 µM
CC50 (RXF 393 [28]; [29]): 69.1 µM
Activity (OVCAR-4): 49.54%
Activity (KM12): 27.09%
Activity (HOP-62): 68.24%

— ChEMBL document CHEMBL1811814, “Synthesis and evaluation of indole, pyrazole, chromone and pyrimidine based conjugates for tumor growth inhibitory activities--development of highly efficacious cytotoxic agents” (Eur J Med Chem, 2010)
